# The sample as a whole holds a higher share of hits than the screen did.
# bCat KO growth: primary screen for growth suppressors in beta-catenin knockout HCT116 cells (colon tumor, human). HCT116 beta-catenin knockout viability, CellTiter-Glo, 60 h; active compounds read low. 140,000 tested, 1.5% active. viability, % at 10 µM;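 active = viability at or under a set limit, the compound median less 4 SD, cut at about 6% in these data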;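 also: 0% = Hyamine 1622 control at 20 µM and 100% = untreated cell control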
# HCT116 PTEN-null: growth suppression of PTEN-null HCT116, primary screen, cell-based, CellTiter-Glo. HCT116 PTEN-null viability, 60 h; active compounds read low. viability, % at 10 µM. 140,000 tested, 1.2% active;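 active = viability at or below a set limit, 4 SD under the median of all tested compounds, cut at about 3.7% in these data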;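 also: PTEN knockout HCT116 line with beta catenin targeted HCT116 as companion control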
# H69AR growth 86K: proliferation blockers of H69AR lung cancer cells, primary screen, cell-based, human, 86K library; H69AR lung tumor viability, ATP luminescence, 72 h; active compounds read low; 85,000 tested, 6% active; viability, % at 10 µM; AID 598, 2007;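 active = viability at or below 40%; inactive = viability above 40%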;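 also: multidrug resistant small cell line overexpressing MRP-1 efflux transporter; 100% = mean luminescence of untreated control wells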
# HUVEC inhibit: inhibitors of HUVEC proliferation, primary screen, cell-based, 384-well. CellTiter-Glo luminescence, 72 h; active compounds read low. viability, % at 10 µM (by protocol). 86,000 tested, 1.1% active. AID 648, 2007;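 active = viability at or below 30%; inactive = viability above 30%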;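 also: 100% = median luminescence of DMSO-only cell control wells on each plate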
# Fibroblast inh: antiproliferative effect on LL 47 fibroblasts – human, LL 47 cells, CellTiter-Glo luminescence, primary screen; LL 47 human lung fibroblast viability, ATP luminescence; active compounds read low; viability, % at 10 µM; 85,000 tested, 1.1% active;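 active = viability at or below 50% in the single dose screen; inactive = viability above 50%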;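 also: compound exposure lasted 72 h before the ATP readout; 100% = median luminescence of untreated cell-only wells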
#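 Test system: LL 47 human lung fibroblasts / Quantity: 1,150 cells in each well / Medium: IMEM growth medium with 15% fetal bovine serum / Incubation: 72 h compound exposure at 37 °C after overnight plating / Detection: CellTiter-Glo luminescence measuring cellular ATP / Read-out: % viability versus median cells-only luminescence / Benchmarks: cell-only wells, no compound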
# Starred values were filed as active, the others as inactive; . = not tested or not shown.
SMILES,bCat KO growth,HCT116 PTEN-null,H69AR growth 86K,HUVEC inhibit,Fibroblast inh
CC(OC(=O)c1snc(C(=O)NC2CCCCC2)c1N)C(=O)NC1CCCCC1 (stereo not drawn),88.1,82.0,22.6*,77.8,70.9
O=C(CSc1n[nH]c(-c2ccccc2O)n1)N1CCCc2ccccc21,35.6,38.7,25.1*,52.9,99.9
CCCn1nc(C(=O)Oc2ccc3c(C)cc(=O)oc3c2)c2ccccc2c1=O,93.5,98.8,.,.,.
CCC(C)NC(=O)c1c(N)n(/N=C/c2cccnc2)c2nc3ccccc3nc12 (stereo not drawn),34.1,26.9,89.6,3.4*,88.8
Cc1cc(C)nc(N2CCC(C(=O)NCC3CCCCC3)CC2)n1,100.6,98.5,93.5,98.1,102.8
O=C(Nc1ccccc1)Nc1nccs1,78.6,80.6,88.5,79.0,96.9
COc1ccc(/C=C/c2cc(-c3ccc(C)cc3)o[n+]2C)cc1,1.2*,1.5*,.,.,.
CCc1cc2cc3c(cc2nc1SCC(=O)N1CCN(C(=O)c2ccco2)CC1)OCO3,97.8,96.3,41.0,86.0,92.7
O=C(Nc1nnc(-c2ccccc2SCc2ccccc2F)s1)Nc1ccccc1F,1.3*,1.4*,15.9*,65.8,26.2*
Cc1oc2c(c1C(=O)N1CCC(C)CC1)C(=O)c1ccccc1C2=O,1.6*,1.5*,.,.,.
CCCCOCCCNc1ncnc2c1[nH]c1ccccc12,13.1,14.0,39.2*,70.9,90.7
COC(=O)[C@@H](NC(=O)Nc1cccc(OC)c1)C(C)C,102.5,101.0,102.6,98.7,99.5
O=C(NCc1ccco1)Nc1ccc2nsnc2c1,62.6,59.1,31.0*,97.9,100.5
Cc1cc(NC(=O)c2cc(-c3ccncc3)nc3c(C)cccc23)no1,9.1,15.9,23.5*,32.8,50.2
Cc1cc2cc(CNC(=O)Cc3cccs3)ccc2n1C,.,.,37.6*,60.7,107.3
CCOc1ccccc1-c1ccc(C(=O)NCc2ccccc2)o1,82.4,85.8,.,.,.
O=C(c1ccccc1)C(CCC(CN1CCOCC1)C(=O)c1ccccc1)CN1CCOCC1 (stereo not drawn),1.9*,1.9*,1.3*,36.0,49.6*
N#Cc1ccc(NC(=O)Nc2ccc(Cl)cc2)cc1,4.0*,3.4*,7.1*,34.6,38.6*
CCCCCCn1c(SCC(=O)Nc2cc(C)on2)nc2ccccc2c1=O,32.0,83.1,7.0*,60.0,63.9
Nc1c(CO)nnn1-c1ccccc1,105.0,101.6,.,.,.
C(=N\n1cnnc1)/c1cn(Cc2ccccc2)c2ccccc12,79.7,80.4,74.5,47.8,77.3
CCCSc1nc(SCC(=O)NCc2ccccc2)c2c3c(sc2n1)COC(C)(CC)C3 (stereo not drawn),96.2,97.2,37.2*,67.0,86.7
CCC(C)(C)c1nnc(NC(=O)c2cccc([N+](=O)[O-])c2)s1,95.7,93.9,.,.,.
O=[N+]([O-])c1ccc(Sc2nc3ccccc3o2)c([N+](=O)[O-])c1,1.9*,1.4*,0.2*,2.6*,0.9*
O=C(CSCc1ccc(Cl)cc1)NCc1ccc2c(c1)OCO2,85.0,98.5,107.5,77.0,108.9
SMILES,bCat KO growth,HCT116 PTEN-null,H69AR growth 86K,HUVEC inhibit,Fibroblast inh
CC1CCN(S(=O)(=O)c2ccc(S(=O)(=O)N3CCCN(Cc4ccccc4)C3)cc2)CC1,.,.,80.4,81.4,99.4
COc1ccc(OCCn2cc(/C(N)=N/O)c3ccccc32)cc1,65.9,78.8,57.9,85.3,84.3
Cc1ccccc1NC(=O)CSC1=C(C#N)C(c2ccsc2)CC(=O)N1 (stereo not drawn),37.0,36.3,16.7*,75.7,79.9
CC(=O)Oc1c(C)cc(O)c2ccccc12,34.9,36.9,0.5*,104.8,103.6
Cc1cc(Cl)ccc1OCCCC(N)=O,96.6,102.7,110.8,85.5,41.6*
C=CCn1c2ccccc2c2nnc(SC(CC)C(=O)Nc3sc4c(c3C#N)CCCC4)nc21 (stereo not drawn),53.5,51.6,.,.,.
O=C(COC(=O)CNC(=O)c1ccccc1)Nc1nc(-c2ccccc2)cs1,92.0,83.1,.,.,.
Cc1cccc(Nc2ncc3c(n2)CC(c2ccco2)CC3=O)c1 (stereo not drawn),81.5,75.1,29.8*,92.4,102.0
CCOC(=O)C1=C(C)NC(=O)NC1c1c(C)nn(-c2ccccc2)c1Cl (stereo not drawn),93.6,106.8,81.1,88.6,96.6
CC(C)CNC(=O)CC(=O)N/N=C/c1ccc(F)cc1,88.4,94.9,.,.,.
CCn1cc([N+](=O)[O-])c(C(=O)N2N=C(c3ccc(O)c(OC)c3)CC2c2ccccc2O)n1 (stereo not drawn),70.7,67.6,.,.,.
CCN(CC)c1ccc(-c2nn3c(-c4n[nH]c5c4CCC5)nnc3s2)cc1,12.4,15.6,21.7*,33.1,44.7*
COc1ccc(OC)c(CCNC(=O)Cn2sc3nc(C)cc(C)c3c2=O)c1,1.9*,1.9*,0.0*,76.7,31.4*
CCOC(=O)C1CCN(C(=S)Nc2cccc(C)c2C)CC1,85.8,94.7,.,.,.
Cc1cc(C#N)c(C)n1-c1cc(S(=O)(=O)N2CCOCC2)ccc1N1CCCC1,72.5,79.9,43.5,87.3,92.0
CC(=O)n1cc(Nc2ccccc2C(=O)O)c2ccccc21,93.8,83.9,54.0,105.2,100.9
CCOC(=O)CN1C(=O)C(O)(CC(=O)c2cccc(OC)c2)c2ccccc21 (stereo not drawn),49.3,56.1,27.6*,101.2,95.0
CCC(=C(c1ccc(OC)cc1)c1ccc(OC)cc1)c1cn(CC(O)CN2CCN(C)CC2)c2ccccc12 (stereo not drawn),2.1*,1.7*,1.6*,3.0*,21.4*
Oc1cccc(-c2nc3c4c(ncn3n2)-c2ccccc2CC42CCCC2)c1,9.8,2.4*,.,.,.
COc1ccc(C(=O)/C=C/c2cccs2)c(OC(=O)N2CCOCC2)c1,45.4,31.9,.,.,.
O=C(COC(=O)/C=C/c1ccc(OC(F)F)cc1)NCc1cccs1,97.4,97.3,.,.,.
O=C1c2ccccc2C2=Nc3ccccc3SC(c3ccc(Cl)cc3)C12 (stereo not drawn),3.7*,3.3*,.,.,.
COC(=O)c1ccc2c(=O)n(CC3CCCO3)c(SCC(=O)Nc3ccccc3OC)nc2c1 (stereo not drawn),77.3,66.3,83.3,85.8,112.9
CC(C)(C)c1nc(N2CCN(C(=O)c3ccco3)CC2)c2nnn(Cc3ccccc3)c2n1,60.3,59.6,11.1*,76.5,92.8
Cc1nc(SCC(=O)OCc2ccccc2)c2c(=O)n(C)c(=O)n(C)c2n1,88.5,97.2,106.3,99.2,106.0
